Assay results as given in publication PMC7821153 (Chemical Biology & Drug Design, 2020).

Experiments:
Type in all cases: cell-based
[1] = Cellular cytotoxicity, ATP-dependent luminescence assay
Procedure, shortened: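 Cytotoxicity measured by ATP-dependent luminescence, with CC50 derived. Values are from three independent experiments (n = 3), and standard deviations are reported.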

WT HIV-1 = assay: Single-round infectivity assay, WT RT vector; details: for EC50: Human immunodeficiency virus 1, read-out: EC50 WT; for TI (therapeutic index): calculated from CC50 and WT EC50
Procedure, shortened: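 Single-round infection with an HIV-1-based vector (pNLNgoMIVR-ΔENV.LUC, Env-deleted, luciferase-carrying) with wild-type RT, used to derive EC50. Therapeutic index is calculated from CC50 (ATP-dependent luminescence assay) and wild-type EC50. Three independent experiments (n = 3), with standard deviations.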

[2] = test system: HIV-1 NNRTI-resistant mutant L100I; assay: Single-round infectivity assay, L100I; details: Human immunodeficiency virus 1, read-out: EC50 L100I
Procedure, shortened: (§1)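 Single-round infection with the HIV-1-based vector pNLNgoMIVR-ΔENV.LUC (Env-deleted, luciferase-carrying) bearing the indicated RT mutation(s), used to derive EC50. The mutant vectors are previously described constructs.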

[3] = test system: HIV-1 NNRTI-resistant mutant K103N; assay: Single-round infectivity assay, K103N; details: Human immunodeficiency virus 1, read-out: EC50 K103N
Procedure, shortened: as §1

[4] = test system: HIV-1 NNRTI-resistant mutant E138K; assay: Single-round infectivity assay, E138K; details: Human immunodeficiency virus 1, read-out: EC50 E138K
Procedure, shortened: as §1

[5] = test system: HIV-1 NNRTI-resistant mutant Y181C; assay: Single-round infectivity assay, Y181C; details: Human immunodeficiency virus 1, read-out: EC50 Y181C
Procedure, shortened: as §1

[6] = test system: HIV-1 NNRTI-resistant mutant Y188L; assay: Single-round infectivity assay, Y188L; details: Human immunodeficiency virus 1, read-out: EC50 Y188L
Procedure, shortened: as §1

[7] = test system: HIV-1 NNRTI-resistant mutant H221Y; assay: Single-round infectivity assay, H221Y; details: Human immunodeficiency virus 1, read-out: EC50 H221Y
Procedure, shortened: as §1

[8] = test system: HIV-1 NNRTI-resistant mutant K103N/Y181C; assay: Single-round infectivity assay, K103N/Y181C; details: Human immunodeficiency virus 1, read-out: EC50 K103N/Y181C
Procedure, shortened: as §1

[9] = test system: HIV-1 NNRTI-resistant mutant K101P; assay: Single-round infectivity assay, K101P; details: read-out: EC50 K101P; single-round infection, n = 3
Procedure, shortened: as §1

[10] = test system: HIV-1 NNRTI-resistant mutant M230L; assay: Single-round infectivity assay, M230L; details: Human immunodeficiency virus 1, read-out: EC50 M230L
Procedure, shortened: as §1

[11] = test system: HIV-1 NNRTI-resistant mutant L100I/K103N; assay: Single-round infectivity assay, L100I/K103N; details: Human immunodeficiency virus 1, read-out: EC50 L100I/K103N
Procedure, shortened: as §1

[12] = test system: HIV-1 NNRTI-resistant mutant K103N/P225H; assay: Single-round infectivity assay, K103N/P225H; details: Human immunodeficiency virus 1, read-out: EC50 K103N/P225H
Procedure, shortened: as §1

[13] = test system: HIV-1 NNRTI-resistant mutant V106A/G190A/F227L; assay: Single-round infectivity assay, V106A/G190A/F227L; details: Human immunodeficiency virus 1, read-out: EC50 V106A/G190A/F227L
Procedure, shortened: as §1

[14] = test system: HIV-1 DOR-resistant mutant V106A/F227L; assay: Single-round infectivity assay, V106A/F227L; details: read-out: EC50 V106A/F227L; single-round infection, n = 3
Procedure, shortened: as §1

[15] = test system: HIV-1 DOR-resistant mutant V106A/L234I; assay: Single-round infectivity assay, V106A/L234I; details: read-out: EC50 V106A/L234I; single-round infection, n = 3
Procedure, shortened: as §1

[16] = test system: HIV-1 DOR-resistant mutant V106A/F227L/L234I; assay: Single-round infectivity assay, V106A/F227L/L234I; details: read-out: EC50 V106A/F227L/L234I; single-round infection, n = 3
Procedure, shortened: as §1

[17] = test system: HIV-1 RT-resistant mutant K101E; assay: Single-round infectivity assay, K101E; details: Human immunodeficiency virus 1, read-out: EC50 K101E
Procedure, shortened: as §1

[18] = test system: HIV-1 NNRTI-resistant mutant G190S; assay: Single-round infectivity assay, G190S; details: read-out: EC50 G190S; single-round infection, n = 3
Procedure, shortened: as §1

[19] = test system: HIV-1 NNRTI-resistant mutant P236L; assay: Single-round infectivity assay, P236L; details: read-out: EC50 P236L; single-round infection, n = 3
Procedure, shortened: as §1

[20] = test system: HIV-1 DOR-resistant mutant L234I; assay: Single-round infectivity assay, L234I; details: read-out: EC50 L234I; single-round infection, n = 3
Procedure, shortened: as §1

[21] = test system: HIV-1 RT-resistant mutant D67E; assay: Single-round infectivity assay, D67E; details: read-out: EC50 D67E; single-round infection, n = 3
Procedure, shortened: as §1

[22] = test system: HIV-1 RT-resistant mutant K101E/M184I; assay: Single-round infectivity assay, K101E/M184I; details: read-out: EC50 K101E/M184I; single-round infection, n = 3
Procedure, shortened: as §1

[23] = test system: HIV-1 RT-resistant mutant K101E/M184V; assay: Single-round infectivity assay, K101E/M184V; details: read-out: EC50 K101E/M184V; single-round infection, n = 3
Procedure, shortened: as §1

Row | Compound | CC50 [1] [nM] | EC50 (WT HIV-1) [nM] | TI (therapeutic index) (WT HIV-1) | EC50 [2] [nM] | EC50 [3] [nM] | EC50 [4] [nM] | EC50 [5] [nM] | EC50 [6] [nM] | EC50 [7] [nM] | EC50 [8] [nM] | EC50 [10] [nM] | EC50 [11] [nM] | EC50 [12] [nM] | EC50 [13] [nM] | EC50 [14] [nM] | EC50 [16] [nM] | EC50 [17] [nM] | also measured
1 | Cc1cc(/C=C/C#N)cc(C)c1Nc1nc(Nc2ccc(/C=C/C#N)cc2)ncc1N [Compound 12, (E)‐3‐(4‐((5‐amino‐2‐((4‐((E)‐2‐cyanovinyl)phenyl)amino)pyrimidin‐4‐yl)amino)‐3,5‐dimethylphenyl)acrylonitrile] | 32200 ± 1500 | 1.2 ± 0.2 | >25,000 | 1.8 ± 0.2 | 1.6 ± 0.2 | 6.5 ± 0.9 | 5.3 ± 0.8 | 44 ± 2.6 | 1.6 ± 0.1 | 22.4 ± 1.1 | 16.9 ± 1.2 | 16.1 ± 0.2 | 1.6 ± 0.2 | 2.5 ± 0.5 | 2 ± 0.1 | 1.3 ± 0.1 | 3.4 ± 0.1 | EC50 [9]: 126 ± 29.4 nM; EC50 [15]: 1.4 ± 0.5 nM
2 | Cc1cc(/C=C/C#N)cc(C)c1-n1cnc2cnc(Nc3ccc(/C=C/C#N)cc3)nc21 [Compound 13, (E)‐3‐(4‐((9‐(4‐((E)‐2‐cyanovinyl)‐2,6‐dimethylphenyl)‐9H‐purin‐2‐yl)amino)phenyl)acrylonitrile] | > 250000 | 1.4 ± 0.2 | >25,000 | 28.6 ± 7.6 | 9.3 ± 0.7 | 29.1 ± 1.9 | 92.4 ± 10 | 208 ± 12 | 2.6 ± 0.7 | 323 ± 56.7 | 60 ± 0.9 | 252 ± 21.9 | 29.1 ± 1.6 | 4.7 ± 0.9 | – | 5.4 ± 1.1 | 9.7 ± 1.2 | EC50 [18]: 1.2 ± 0.3 nM; EC50 [19]: 1.1 ± 0.05 nM; EC50 [20]: 1.8 ± 0.4 nM; EC50 [21]: 9.5 ± 1.8 nM; EC50 [22]: 7 ± 0.6 nM; EC50 [23]: 3.9 ± 0.6 nM
3 | Cn1c(Cn2ccc(C(F)(F)F)c(Oc3cc(Cl)cc(C#N)c3)c2=O)n[nH]c1=O [DOR, doravirine, reference compound] | – | – | >25,000 | 1.1 ± 0.2 | 4.5 ± 2.8 | 13.9 ± 2.4 | 2 ± 0.2 | > 100 | 4.6 ± 1.8 | 11.3 ± 5.9 | 51.1 ± 6.5 | 2 ± 0.8 | 25.3 ± 4.5 | > 100 | – | – | 0.4 ± 0.04 | –
4 | O=C1Nc2ccc(Cl)cc2[C@@](C#CC2CC2)(C(F)(F)F)O1 [EFV, efavirenz, reference compound] | 36400 ± 1600 | 0.9 ± 0.1 | >25,000 | 5.4 ± 0.9 | 35.8 ± 9.1 | 2.5 ± 0.4 | 1.6 ± 0.1 | 76.8 ± 6.5 | 2.2 ± 0.4 | 36 ± 8.4 | 14.3 ± 2 | 488 ± 50 | 50.4 ± 3.1 | 185 ± 19.8 | – | – | 11 ± 1.2 | –
5 | Cc1cc(/C=C/C#N)cc(C)c1Nc1ccnc(Nc2ccc(C#N)cc2)n1 [RPV, rilpivirine, reference compound] | – | – | >25,000 | 0.1 ± 0.03 | 1 ± 0.2 | 1 ± 0.1 | 1.4 ± 0.4 | 2.3 ± 0.2 | 1.3 ± 0.1 | 3.5 ± 0.3 | 1.7 | 2.3 ± 0.2 | 0.6 ± 0.2 | 0.5 ± 0.02 | 0.8 ± 0.1 | – | 2.6 ± 1.6 | –
